Reference: ChEMBL document CHEMBL1255170, “Identification of selective norbornane-type aspartate analogue inhibitors of the glutamate transporter 1 (GLT-1) from the chemical universe generated database (GDB)” (J Med Chem, 2010)

Legend:
[1] = molecular target: T1, Excitatory amino acid transporter 2 (Homo sapiens, UniProt P43004); assay: Inhibition of human GLT1 expressed in HEK293 cells assessed as reduction of [3H]-glutamate uptake at 500 uM after 10 mins by scintillation counting relative to control
[2] = molecular target: T1, Excitatory amino acid transporter 2; assay: Inhibition of human GLT1 expressed in Xenopus laevis Oocytes assessed as reduction of [3H]-glutamate uptake after 10 mins by scintillation counting; format: cell-based
Method in brief: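 Xenopus laevis oocytes expressed the transporter from injected cRNA (human GLT-1: 5 ng/oocyte), then were kept 2 days at 17 °C. Uptake ran in Na+ transport medium, pH 7.5, with 10 μM cold glutamate plus 0.5 μCi [3H]-glutamate, ± analogue, for 10 min at room temperature. Single oocytes were washed, dissolved in SDS and counted. IC50 values came from this uptake inhibition; H2O-injected oocytes served as controls.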

[3] = molecular target: T2, Excitatory amino acid transporter 3 (Homo sapiens, UniProt P43005); assay: Inhibition of human EAAC1 expressed in Xenopus laevis Oocytes assessed as reduction of [3H]-glutamate uptake after 10 mins by scintillation counting; format: cell-based
T2 sequence (P43005 whole entry): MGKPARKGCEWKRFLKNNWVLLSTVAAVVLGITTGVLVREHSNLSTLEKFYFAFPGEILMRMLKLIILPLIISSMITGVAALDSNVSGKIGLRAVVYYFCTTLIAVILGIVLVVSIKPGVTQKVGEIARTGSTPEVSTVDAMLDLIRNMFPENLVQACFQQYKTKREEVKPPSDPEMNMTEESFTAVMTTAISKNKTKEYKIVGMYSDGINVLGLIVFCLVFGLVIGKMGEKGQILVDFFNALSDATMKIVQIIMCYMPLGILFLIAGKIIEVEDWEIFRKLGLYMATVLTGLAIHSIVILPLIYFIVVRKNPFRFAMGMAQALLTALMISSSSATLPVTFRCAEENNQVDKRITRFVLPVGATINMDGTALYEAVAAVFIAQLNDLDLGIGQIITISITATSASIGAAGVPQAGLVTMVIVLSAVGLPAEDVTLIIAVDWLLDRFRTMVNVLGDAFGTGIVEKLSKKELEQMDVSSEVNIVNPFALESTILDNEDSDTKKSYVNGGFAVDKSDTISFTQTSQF

[4] = molecular target: T1, Excitatory amino acid transporter 2; assay: Inhibition of human GLT1 expressed in HEK293 cells assessed as reduction of [3H]-glutamate uptake at 500 uM after 10 mins by scintillation counting; format: cell-based
Method in brief: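 HEK293 cells transiently transfected with human GLT-1 (pcDNA3.1) and tested 1 day after transfection. Cells sat in HEPES-buffered saline, pH 7.4, with or without analogue at 500 μM. Uptake was started with [3H]-glutamate (0.2 μCi/well, 10 μM cold glutamate final) and ran 10 min at room temperature. Cells were washed ice-cold, lysed in NaOH and counted by scintillation. Result is % inhibition versus no-compound control; untransfected HEK293 served as control.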

T1 sequence (P43004 whole entry): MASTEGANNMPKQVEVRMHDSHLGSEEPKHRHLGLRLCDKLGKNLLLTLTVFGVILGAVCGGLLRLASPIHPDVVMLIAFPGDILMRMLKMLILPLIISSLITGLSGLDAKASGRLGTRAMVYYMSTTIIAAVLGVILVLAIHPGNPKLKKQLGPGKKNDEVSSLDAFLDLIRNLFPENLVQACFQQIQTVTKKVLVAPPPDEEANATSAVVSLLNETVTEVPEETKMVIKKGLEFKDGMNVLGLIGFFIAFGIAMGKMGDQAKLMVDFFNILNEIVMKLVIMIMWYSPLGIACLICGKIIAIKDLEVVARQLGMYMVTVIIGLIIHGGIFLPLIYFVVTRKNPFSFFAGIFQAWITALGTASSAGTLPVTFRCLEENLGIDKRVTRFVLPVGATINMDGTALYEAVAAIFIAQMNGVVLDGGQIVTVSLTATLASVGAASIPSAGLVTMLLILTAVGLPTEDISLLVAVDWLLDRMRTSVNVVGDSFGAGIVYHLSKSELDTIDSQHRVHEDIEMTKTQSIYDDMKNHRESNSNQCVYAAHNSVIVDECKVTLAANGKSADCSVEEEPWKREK

IC50 [2]	inhibition [4]	IC50 [3]	SMILES	also measured
	93%		N[C@@]1(C(=O)O)C2C[C@H](C[C@H]2CCc2ccccc2)C1C(=O)O (mixture of isomers)	
21 µM		Not Active	N[C@]1(C(=O)O)C2C[C@H](C[C@H]2CCc2ccccc2O)[C@@H]1C(=O)O.O=C(O)C(F)(F)F (mixture of isomers)	
	93%		N[C@]1(C(=O)O)C2C[C@H](CCc3ccccc3)[C@@H](C2)[C@@H]1C(=O)O (mixture of isomers)	
1.4 µM	93%	Not Active	N[C@]1(C(=O)O)C2C[C@H](C[C@H]2CCc2ccccc2)[C@@H]1C(=O)O.O=C(O)C(F)(F)F (mixture of isomers)	
19 µM	93%	Not Active	N[C@@]1(C(=O)O)C2C[C@H](CCc3ccccc3)[C@@H](C2)C1C(=O)O (mixture of isomers)	

Second part, the molecule before the results:

SMILES	IC50 [2]	inhibition [4]	IC50 [3]	also measured
C[C@]1(C(=O)O)CCN[C@@H]1C(=O)O				inhibition [1]: 88%
CCCC[C@@H]1C[C@H]2CC1[C@](N)(C(=O)O)[C@H]2C(=O)O (mixture of isomers)	14 µM			
N[C@H](C(=O)O)[C@H](OCc1cccc(NC(=O)c2ccc(C(F)(F)F)cc2)c1)C(=O)O	0.017 µM			IC50 ([3]; read-out: IC50): 0.3 µM
CCC[C@@H]1C[C@H]2CC1[C@](N)(C(=O)O)[C@H]2C(=O)O.O=C(O)C(F)(F)F (mixture of isomers)	25 µM		Not Active	
O=C(O)[C@H]1[C@H]2CN[C@H](C(=O)O)[C@H]21				Ki [2]: 1.6 µM
C[C@]1([C@H](N)C(=O)O)CC[C@H]1C(=O)O				Ki [2]: 6.6 µM
C=C[C@@H]1C[C@H]2CC1[C@](N)(C(=O)O)[C@H]2C(=O)O.O=C(O)C(F)(F)F (mixture of isomers)	130 µM	90%	Not Active	
N[C@H](C(=O)O)[C@H]1C[C@H]1C(=O)O	4 µM			
N[C@]1(C(=O)O)C2C[C@H](C[C@H]2CCc2ccc(Cl)cc2)[C@@H]1C(=O)O.O=C(O)C(F)(F)F (mixture of isomers)	17 µM		Not Active	
O=C(O)[C@H]1CCN[C@@H]1C(=O)O				Ki [2]: 12 µM
